Screening results from PubChem BioAssay.
ARNT-TACC3 inh: disrupts binding between human ARNT and TACC3. Q9Y6A5. AlphaScreen His-ARNT PAS-B/GST-TACC3 binding, luminescence; TACC3 fragment carries E629A point mutation. inhibition, % at 9.99 µM. 390,000 tested, 0.66% active. AID 623870;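 active = mean inhibition of replicates at least 50% and at least half of replicates each reaching 50%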
Rce1 inh: blocks yeast Ras-converting enzyme. Q03530. yeast membranes, quenched prenylated peptide cleavage fluorescence. calls only. 290,000 tested, 0.27% active. AID 2563;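 active = fall in fluorescence gain of 50% or more versus controls, with final raw signal at or below 3038400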
Target sequence (Q03530 whole entry, looked up): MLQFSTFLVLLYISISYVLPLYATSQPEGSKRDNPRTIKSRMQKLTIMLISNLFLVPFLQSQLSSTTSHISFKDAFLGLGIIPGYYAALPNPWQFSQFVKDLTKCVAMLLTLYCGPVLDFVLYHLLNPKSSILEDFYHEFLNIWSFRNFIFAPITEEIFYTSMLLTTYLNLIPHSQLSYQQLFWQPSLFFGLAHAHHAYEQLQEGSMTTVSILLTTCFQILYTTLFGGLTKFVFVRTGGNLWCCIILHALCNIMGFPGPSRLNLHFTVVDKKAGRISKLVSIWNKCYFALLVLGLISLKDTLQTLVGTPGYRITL
AI-2 QS mod: modulators of Vibrio harveyi AI-2 quorum sensing system; Vibrio harveyi JMH597 AI-2 luminescence/OD600 ratio, 9 h; stronger effect = lower value; strain lacks LuxN and CqsS sensors; 0 = neutral-control median; activity change, % at 7.5 µM; 300,000 tested, 0.4% active; AID 2094; in the data active = activity change below about -75%, passing the limit was not always enough;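 also: luminescence divided by OD600 gain over 9 h not by final OD600 alone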
CAL PDZ FP-1: inhibitors of human CAL PDZ peptide binding | Q9HD26 | purified CAL PDZ, TMR-peptide fluorescence polarization, 1 h | inhibition, % at 20 µM | 330,000 tested, 0.02% active | AID 504414;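 active = highest replicate inhibition of at least 40%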
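material = purified tagged CAL PDZ domain construct (CerCALP) | buffer or medium = sodium phosphate/NaCl buffer pH 7.4 with TCEP, IgG, Thesit | reagent = TMR-labelled reporter peptide T*-PRC34 bound in PDZ groove | incubation = 1 h room-temperature incubation prior to read | measured by = fluorescence polarization (mP) | evaluation = percent inhibition from loss of millipolarization | control set = unlabelled peptide and DMSO controls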
CAL PDZ FP-2: CAL PDZ (human) peptide binding inhibition; Q9HD26; purified CAL PDZ, TMR-peptide fluorescence polarization, 1 h; inhibition, % at 24.9 µM; 300,000 tested, 0.92% active; AID 602252;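 active = mean inhibition of at least 30% with at least half of replicates also reaching 30%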
Hits are given with their value; – = inactive; ? = inconclusive; · = no result given; + = active, no number. The list is not random: actives were taken first. Their share in the collection is about 1.7%.

SMILES	ARNT-TACC3 inh	Rce1 inh	AI-2 QS mod	CAL PDZ FP-1	CAL PDZ FP-2
CC(C)OP(=O)(CCP(=O)(OC(C)C)OC(C)C)OC(C)C	–	–	–	–	–
Cc1cc(NC(=O)CSc2nnc(C3COc4ccccc4O3)n2N)no1 (centres undefined)	–	–	-77	–	–
COc1cc(/C=C2\SC(N3CCc4ccccc4C3)=NC2=O)cc(OC)c1OC	–	–	–	–	–
NC(=O)NC(=O)CC1S/C(=N/N=C/c2ccccc2)NC1=O (centres undefined)	–	–	–	–	–
Cc1ccc(S(=O)(=O)Nc2ccccc2C(=O)NCC2CCCO2)cc1 (centres undefined)	·	+	–	·	·
O=C(NCC1CC1)c1ccc(Nc2nc3ccc(Br)cc3[nH]2)cc1	–	+	–	–	–
Cc1noc(C)c1S(=O)(=O)Nc1ccc2c(c1)C(=O)N([C@H](C)CO)C[C@@H](C)[C@@H](CN(C)S(=O)(=O)c1cccs1)OCCCC[C@H](C)O2	–	·	·	·	·
Cc1ccc(NC(=O)c2cc(NC(=O)c3ccccc3C(=O)O)ccc2N2CCCCC2)cc1	–	–	–	–	51
O=C(C1CC1)N1CCCCN2[C@@H](CO)[C@@H](c3ccc(C#CC4(O)CCCC4)cc3)[C@@H]2C1	–	·	·	·	·
COc1cc(/C=N/Nc2nncn2/N=C/c2ccc(O)c(OC)c2)ccc1O	51	·	–	–	–
O=C(C[C@@H]1C=C[C@@H](NS(=O)(=O)c2ccccc2)[C@H](CO)O1)N1CCc2ccccc2C1	–	·	·	·	·
CN1C(=O)c2cc(NC(=O)NC3CCCC3)ccc2OC[C@@H]2O[C@@H](CC(=O)O)CC[C@@H]21	–	·	·	·	·
Cc1cc(C(=O)NNC(=O)c2ccc(C(F)(F)F)cc2)no1	–	–	?	–	60
O=C(N/N=C/c1c[nH]c2ccccc12)c1sc2ccccc2c1Cl	–	–	–	–	–
Cc1cccc(OCCCN2C(=O)C(=O)c3cc(C)ccc32)c1	–	+	–	–	–
O=C(Nc1cc(F)ccc1F)N1CCCCN2[C@H](CO)[C@H](c3ccc(-c4ccccc4)cc3)[C@@H]2C1	–	·	·	·	·
O=C(NC1CCCC1)C1CCN(c2nccs2)CC1	–	–	–	–	·
CC(C)CC(=O)Nc1nc(-c2ccc(S(=O)(=O)N3CCOCC3)cc2)cs1	–	–	–	–	–
COc1cccc(/C=N/NC(=O)CNC(=O)c2cccs2)c1O	–	–	–	–	–
Cc1nn(C(=O)N2CCOCC2)c(C)c1C	·	–	–	–	–
O=C(CN1CC(=O)Oc2ccccc21)OCC(=O)c1ccc(F)cc1	63	–	–	–	–
CCOC(=O)c1cc2n(n1)C(C(F)(F)C(F)(F)F)CC(C)N2 (centres undefined)	–	–	–	–	·
CCSC1=N/C(=C\c2ccccc2)C(=O)N1	–	–	–	–	61
Nn1c(SCC(=O)Nc2ccc3c(c2)OCCO3)nnc1-c1ccccn1	70	–	–	–	–
O=C(NC1CCCCC1)C1CCN(c2nccs2)CC1	·	·	·	–	33
SMILES	ARNT-TACC3 inh	Rce1 inh	AI-2 QS mod	CAL PDZ FP-1	CAL PDZ FP-2
C/C(=N\NC(=O)c1cc2ccccc2cc1O)c1ccccn1	69	–	–	–	–
O=C(NC(Cc1ccccc1)C(=O)O)c1ccco1 (centres undefined)	–	–	–	–	32
Cc1ccc(N2CC(c3nc4ccccc4n3C)CC2=O)cc1 (centres undefined)	–	–	–	–	31
CCOC1=CC(=O)N(Cc2ccccc2)C1	–	–	–	–	69
COc1ccc(NC(=O)N(C)C[C@@H]2Oc3ccc(NS(=O)(=O)c4cn(C)cn4)cc3C(=O)N([C@@H](C)CO)C[C@H]2C)cc1	–	·	·	·	·
COc1cc(NC(=O)Cc2ccccc2)ccc1NC(=O)Cc1ccccc1	–	–	–	–	–
O=S(=O)(c1ccccc1)c1cnc(-c2ccccc2)nc1N1CCCC1	–	–	–	–	–
O=[N+]([O-])c1cccc(C=NNc2ccc3ccccc3n2)c1O	71.9	·	·	–	–
NC(=O)C1c2ccccc2Oc2ccccc21	–	–	–	·	75
C[C@@H]1CN([C@@H](C)CO)C(=O)c2cccc(NS(C)(=O)=O)c2O[C@@H]1CN(C)C(=O)Nc1ccc2c(c1)OCO2	+	·	·	·	·
C=CCN(c1ccccc1OC)S(=O)(=O)c1cccc(C(=O)Nc2nnc(C3CC3)s2)c1	–	·	·	–	40.4
C=CCNCCOCCOc1ccc(C)cc1Br	–	–	–	–	32
COc1cc2nc(Nc3ccc(C)c(C)c3)nc(N)c2cc1OC	50	–	–	–	–
